Values after ≈ are worked out from the molar mass of the structure shown. Active and inactive are the calls of the source. The calls are words filed in the database; no cut-off is given here.
How the values were obtained:
Staphylococcus aureus [1] = test: Antimicrobial activity against methicillin-resistant Staphylococcus aureus ATCC 43300 after 18 to 24 hrs by macrodilution method; assay type: functional
Pseudomonas aeruginosa = test: Antimicrobial activity against Pseudomonas aeruginosa ATCC 27853 after 18 to 24 hrs by macrodilution method; assay type: functional
Escherichia coli [2] = test: Antimicrobial activity against Escherichia coli ATCC 25922 after 18 to 24 hrs by macrodilution method; assay type: functional
Escherichia coli [3] = test: Inhibition of Escherichia coli MurE assessed as residual activity at 200 uM after 30 mins by HPLC analysis
In short: (§1)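 Radioactivity-based ligase assay with Tween-20 detergent present to prevent aggregate-driven inhibition; residual enzyme activity measured with compound at a single fixed concentration of 200 μM or 500 μM.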

[4] = Inhibition of Staphylococcus aureus MurD after 30 mins by HPLC analysis
In short: (§2)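 Radioactivity-based ligase assay on E. coli or S. aureus MurD or MurE, run with Tween-20 detergent present to prevent nonspecific inhibition by compound aggregates; IC50 values reported.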

[5] = Inhibition of Escherichia coli MurE after 30 mins by HPLC analysis; in short: as §2
Staphylococcus aureus [6] = test: Antimicrobial activity against Staphylococcus aureus ATCC 29213 after 18 to 24 hrs by macrodilution method; assay type: functional
Enterococcus faecalis = test: Antimicrobial activity against Enterococcus faecalis ATCC 29212 after 18 to 24 hrs by macrodilution method; assay type: functional
Staphylococcus aureus [7] = test: Inhibition of Staphylococcus aureus MurE at 200 uM after 30 mins by HPLC analysis; in short: as §1
[8] = Inhibition of Staphylococcus aureus MurE after 30 mins by HPLC analysis; in short: as §2
[9] = Inhibition of Escherichia coli MurD after 30 mins by HPLC analysis; in short: as §2
Staphylococcus aureus [10] = test: Inhibition of Staphylococcus aureus MurE assessed as residual activity at 500 uM after 30 mins by HPLC analysis
Escherichia coli [11] = test: Inhibition of Escherichia coli MurE assessed as residual activity at 500 uM after 30 mins by HPLC analysis; in short: as §1
HepG2 = test: Cytotoxicity against human HepG2 cells up to 200 uM after 24 hrs by MTT assay; assay type: cell-based; conditions: hepg2, 24 h

| Activity (Staphylococcus aureus [10]) | Activity (Escherichia coli [11]) | Compound | MIC (Staphylococcus aureus [1]) | MIC (Pseudomonas aeruginosa) | MIC (Escherichia coli [2]) | Activity (Escherichia coli [3]) | IC50 [4] | IC50 [5] | MIC (Staphylococcus aureus [6]) | MIC (Enterococcus faecalis) | inhibition (Staphylococcus aureus [7]) | IC50 [8] | IC50 [9] | Activity (HepG2) |
| --- | --- | --- | --- | --- | --- | --- | --- | --- | --- | --- | --- | --- | --- | --- |
|  |  | O=C(O)CC[C@@H](NC(=O)c1cccc(NCc2ccc(/C=C3\SC(=O)NC3=O)cc2)c1)C(=O)O | > 128 µg/mL | > 128 µg/mL | > 128 µg/mL | 51% | 100 µM | 200 µM | > 128 µg/mL | > 128 µg/mL | inactive | > 200 µM | 36 µM |  |
| 64% | 64% | O=C(O)CC[C@@H](NC(=O)c1cccc(CNc2ccc(/C=C3\SC(=O)NC3=O)cc2)c1)C(=O)O |  |  |  |  |  |  |  |  |  |  | 35 µM |  |
|  |  | O=C(O)CC[C@@H](NC(=O)c1cccc(NCc2ccc(/C=C3\SC(=S)NC3=O)cc2)c1)C(=O)O | 8 µg/mL (≈ 16 µM) | > 128 µg/mL | > 128 µg/mL |  | 6.4 µM | 180 µM | 8 µg/mL (≈ 16 µM) | 64 µg/mL (≈ 128 µM) |  | 17 µM | 8.2 µM | Non-toxic |
